Where only a bound is given, the exact number is not on record here.

For orientation: CC50 means the concentration at which the toxic effect on the cells reaches its halfway point. The term IC50 denotes the concentration needed to halve the response being measured.

The nature of data set [1]: (§1) Cytotoxicity against human HeLa cells assessed as reduction in cell viability incubated for 72 hrs measured by crystal violet based micro plate reader method. The note with it: HeLa cells. The method in brief: (§2)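 Two-day-old confluent HeLa Ohio monolayers exposed to half-log dilutions (100 μM downward) in 2% FCS medium for 72 h at 37 °C, 5% CO2. Cells fixed and stained with crystal violet/formalin, dye eluted with acidified citrate-ethanol, OD read at 550/630 nm. Viability expressed relative to six mock-treated controls; CC50 is the mean of at least 3 tests.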

Data set [2] concerns Coxsackievirus B3. In words: Antiviral activity against Coxsackievirus B3 Nancy infected in human HeLa cell line assessed as inhibition of virus-induced cytopathic effect measured after 48 hrs by crystal violet uptake assay. It is filed as functional, organism-based. In a few lines:
(§3)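 HeLa Ohio monolayers, 2 days old and confluent, in MEM with 2% FCS. Serial half-log compound dilutions from 100 μM were added just before CVB3 infection. Activity was calculated per Pauwels against six cell and six virus controls; mean IC50 from ≥3 experiments.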
For orientation: Damage to the host cells serves as the signal in cytopathic effect assays.

Data set [3] has as its system Coxsackievirus B3. The data set can be described thus: Antiviral activity against wild type Coxsackievirus B3 97927 infected in human HeLa cell line assessed as inhibition of virus-induced cytopathic effect measured after 48 hrs by crystal violet uptake assay. In kind it is functional, organism-based. Conditions: read-out: IC50; call rule not given here. The method in brief: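 Coxsackievirus B3 infection of 2-day-old HeLa Ohio monolayers in 2% FCS medium. Half-log dilutions from 100 μM added just before infection; guanidine hydrochloride served as positive control. Antiviral activity calculated per Pauwels; IC50 is the mean of at least 3 separate tests.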

Data set [4] has as its system rhinovirus A2. In words: Antiviral activity against Rhinovirus A2 infected in human HeLa cell line assessed as inhibition of virus-induced cytopathic effect measured after 72 hrs by crystal violet uptake assay. In kind it is functional, organism-based. In a few lines:
(§4)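 HeLa Ohio monolayers, 1 day old, in 2% FCS medium. Compound added as serial half-log dilutions from 100 μM immediately before rhinovirus infection. Activity calculated per Pauwels; IC50 is the mean of at least 3 experiments.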

For data set [5], the system named is rhinovirus B5. The data set can be described thus: Antiviral activity against Rhinovirus B5 infected in human HeLa cell line assessed as inhibition of virus-induced cytopathic effect measured after 72 hrs by crystal violet uptake assay. In kind it is functional, organism-based. In a few lines: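 HeLa Ohio monolayers, 1 day old, in 2% FCS medium. Compound added as serial half-log dilutions from 100 μM immediately before rhinovirus infection. CPE read at 72 h by crystal violet staining, elution and OD 550/630 nm, with six cell and six virus controls per plate. Activity calculated per Pauwels; IC50 is the mean of at least 3 experiments.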

The test system of data set [6] is rhinovirus B14. In words: Antiviral activity against Rhinovirus B14 infected in human HeLa cell line assessed as inhibition of virus-induced cytopathic effect measured after 72 hrs by crystal violet uptake assay. In kind it is functional, organism-based. In a few lines: as §4
Data set [7] deals with HeLa. The data set is described as §1. Conditions: hela, 72 h. The method in brief: as §2
Data set [8] concerns Coxsackievirus B3. The data set can be described thus: Antiviral activity against pleconaril-resistant Coxsackievirus B3 97927 11207K/I1092 mutant infected in human HeLa cell line assessed as inhibition of virus-induced cytopathic effect measured after 48 hrs by crystal violet uptake assay. It is filed as functional, organism-based. The method in brief:
as §3

In data set [9] the test system is Coxsackievirus B3. In words: Antiviral activity against pleconaril-resistant Coxsackievirus B3 97927 11207M/I1092 mutant infected in human HeLa cell line assessed as inhibition of virus-induced cytopathic effect measured after 48 hrs by crystal violet uptake assay. It is filed as functional, organism-based. In a few lines:
as §3

The test system of data set [10] is Coxsackievirus B3. In words: Antiviral activity against pleconaril-resistant Coxsackievirus B3 97927 11207T/I1092 mutant infected in human HeLa cell line assessed as inhibition of virus-induced cytopathic effect measured after 48 hrs by crystal violet uptake assay. In kind it is functional, organism-based. The method in brief:
as §3

The nature of data set [11]: Mutagenicity in Escherichia coli PQ37 at 10 mg/ml by SOS-chromotest. It is filed as toxicity.
Data set [12] in a line: Genotoxicity in Escherichia coli PQ37 assessed as zone of inhibition at 10 mg/ml measured on day 3 by SOS-chromo0test relative to control. In kind it is toxicity. Conditions: 72 h, time 3 day.
Setting [13] is: Enterovirus B, 97927, HeLa, 48 h.
Where [14] appears, read: Rhinovirus B, HeLa, 72 h, read-out: IC50.
[15] abbreviates: Enterovirus B, Nancy, HeLa, 48 h, read-out: IC50.
Where [16] appears, read: Rhinovirus A, HeLa, 72 h, read-out: IC50.

Regarding `CCOC(=O)c1cc(CCCOc2ccc(-c3noc(C(F)(F)F)n3)cn2)on1`, the CC50 at 72 h in data set [1] was over 100000 nM. The IC50 result was “Not Active” in data set [2]; 10300 nM in data set [3] (setting [13]); “Not Active” in [4]; “Not Active” in data set [5]; 1990 nM in data set [6] (setting [14]).
Consider `CCOC(=O)c1cc(CCCOc2ccc(-c3noc(C(F)(F)F)n3)cc2C)on1`, for which the CC50 in data set [7] was 35100 nM. Also, the IC50 was 19000 nM in data set [2] (setting [15]); 62 nM in [3] (setting [13]); “Not Active” in [8]; 610 nM in data set [9]; 1230 nM in data set [10] (read-out: IC50); “Not Active” in data set [4]. In addition, the 50% inhibitory concentration (IC50) result in [5] was “Not Active”; in data set [6] (setting [14]), 520 nM.
Turning to `COC(=O)c1cc(CCCOc2c(C)cc(-c3noc(C(F)(F)F)n3)cc2C)on1`, the CC50 in [7] was determined as 35400 nM. Further, the IC50 in [2] (setting [15]) was 17900 nM; in data set [3] (setting [13]), 60 nM; in [8] (read-out: IC50), 20400 nM; in data set [9], 1530 nM; in data set [10] (read-out: IC50) it was 12800 nM; in data set [4] (setting [16]), 360 nM. In addition, the half-inhibitory concentration (IC50) entry in [5] is “Not Active”; in [6] (setting [14]), 370 nM.
For the compound `Cc1cc(-c2noc(C(F)(F)F)n2)cc(C)c1OCCCc1cc(C(=O)N(C)C)no1`, the CC50 in data set [7] was 13200 nM. Also, the IC50 in data set [3] (setting [13]) came to 20 nM; in data set [8] (read-out: IC50), 6330 nM; in [9], 30 nM; in data set [10] (read-out: IC50), 1010 nM; in data set [4] (setting [16]), 120 nM; in data set [6] (setting [14]), 120 nM. Further, the Activity entry in [11] is “Non-Toxic”. Also, the “inhibition zone (IZ)” value in data set [12] stood at 0 mm.
Regarding `COc1cc(-c2noc(C(F)(F)F)n2)cc([N+](=O)[O-])c1OCCCc1cc(C(=O)N(C)C)no1`, in data set [7], the CC50 stood at 25600 nM. Moreover, the IC50 was 14500 nM in data set [2] (setting [15]); 365 nM in [3] (setting [13]); “Not Active” in [8]; 880 nM in data set [9]; 840 nM in data set [10] (read-out: IC50); 320 nM in data set [4] (setting [16]). Moreover, the figures for the IC50 entry in [5] and in [6] (setting [14]) were “Not Active” and 200 nM, respectively.
Consider `CN(C)C(=O)c1cc(CCCOc2ccc(-c3noc(C(F)(F)F)n3)cc2F)on1`, for which the CC50 in data set [7] amounted to 20200 nM. The IC50 was 18500 nM in [2] (setting [15]); 25 nM in data set [3] (setting [13]); “Not Active” in data set [8]; 60 nM in data set [9]; 1440 nM in [10] (read-out: IC50); 3770 nM in [4] (setting [16]). Also, the 50% inhibitory concentration (IC50) in data set [5] (setting [14]) is 4040 nM; in [6] (setting [14]), 50 nM.
On to `CN(C)C(=O)c1cc(CCCOc2ccc(-c3noc(C(F)(F)F)n3)cc2N)on1`, for which the CC50 in [7] worked out at 90800 nM. Moreover, the IC50 in data set [2] (setting [15]) amounted to 27800 nM; in data set [3] (setting [13]), 4470 nM; in data set [8] (read-out: IC50), 51600 nM; in data set [9], 2080 nM; in data set [10] (read-out: IC50), 14300 nM; in [4] (setting [16]), 18200 nM. Also, the IC50 entry was “Not Active” in data set [5] and 330 nM in data set [6] (setting [14]).
Consider `CN(C)C(=O)c1cc(CCCOc2ccc(-c3noc(C(F)(F)F)n3)cc2)on1`, for which, in data set [7], the CC50 was 28000 nM. The IC50 worked out at 10800 nM in [2] (setting [15]); 458 nM in [3] (setting [13]); 27500 nM in data set [8] (read-out: IC50); 20 nM in data set [9]; 8110 nM in data set [10] (read-out: IC50); 4610 nM in [4] (setting [16]). Also, the values for the IC50 in [5] (setting [14]) and in data set [6] (setting [14]) were 1740 nM and 40 nM, respectively.
Regarding `CN(C)C(=O)c1cc(CCCOc2ccc(-c3noc(C(F)(F)F)n3)cc2C(F)(F)F)on1`, in data set [7], the CC50 was determined as 19200 nM. For the same compound, the IC50 in data set [2] (setting [15]) was 2240 nM; in data set [3], 160 nM; in [8] (read-out: IC50) it was 7180 nM; in data set [9], 160 nM; in data set [10] (read-out: IC50) it was 540 nM; in data set [4] (setting [16]), 320 nM. For the same compound, the IC50 result was “Not Active” in [5] and 6760 nM in [6] (setting [14]). In addition, the Activity entry in data set [11] is “Non-Toxic”. For the same compound, in [12], the “inhibition zone (IZ)” value is reported as 0 mm.
Take `CNC(=O)c1cc(CCCOc2c(C)cc(-c3noc(C(F)(F)F)n3)cc2C)on1`: the CC50 in data set [7] is over 100000 nM. The IC50 in [3] (setting [13]) was 60 nM; in data set [8] it was “Not Active”; in [9], 370 nM; in [10] it was “Not Active”; in [4] (setting [16]) it was 200 nM; in [6] (setting [14]), 20 nM. Besides, in data set [11], the Activity entry is given as “Non-Toxic”. In addition, in data set [12], the “inhibition zone (IZ)” value is 0 mm.
In the case of `CNC(=O)c1cc(CCCOc2ccc(-c3noc(C(F)(F)F)n3)cc2C(F)(F)F)on1`, in data set [7], the CC50 is over 100000 nM. The IC50 in [2] (setting [15]) is 14100 nM; in data set [3] (setting [13]), 20 nM; in data set [8], “Not Active”; in [9], 60 nM; in [10] (read-out: IC50) it was 1040 nM; in data set [4] (setting [16]), 960 nM. Moreover, the IC50 result in data set [5] and in [6] was “Not Active” in each case.
As to `CN(C)C(=O)c1cc(CCCOc2ccc(-c3noc(C(F)(F)F)n3)cc2[N+](=O)[O-])on1`, the CC50 in data set [7] turned out to be 22500 nM. Besides, the IC50 in [2] (setting [15]) stood at 1660 nM; in [3] (setting [13]), 3 nM; in [8] (read-out: IC50), 6460 nM; in [9], 1 nM; in data set [10] (read-out: IC50), 30 nM; in [4] (setting [16]), 670 nM. Moreover, the figures for the IC50 in [5] (setting [14]) and in data set [6] (setting [14]) were 7630 nM and 280 nM, respectively. In addition, the Activity result in data set [11] was “Non-Toxic”. The “inhibition zone (IZ)” value in [12] is 0 mm.
Take `COc1cc(-c2noc(C(F)(F)F)n2)ccc1OCCCc1cc(C(=O)N(C)C)no1`: in [7], the CC50 came to 68000 nM. The IC50 in data set [2] (setting [15]) turned out to be 37800 nM; in data set [3] (setting [13]), 30 nM; in data set [8] (read-out: IC50) it was 51700 nM; in [9], 600 nM; in data set [10] (read-out: IC50), 1660 nM; in data set [4] (setting [16]) it was 1970 nM. The half-inhibitory concentration (IC50) in [5] (setting [14]) came out at 3280 nM; in [6] (setting [14]) it was 40 nM.

The values are drawn from ChEMBL document CHEMBL4765245 (Eur J Med Chem, 2020).
